This note sets out measurements from ChEMBL document CHEMBL1147901, “Anticancer, neuroprotective activities and computational studies of 2-amino-1,3,4-thiadiazole based compound” (Bioorg Med Chem, 2007).

Active and inactive are the calls of the source.

For test [1], the species on record is Rattus norvegicus. Put plainly: Neuroprotective activity against serum deprivation induced neurotoxicity in rat cortical neurons. It is filed as functional. In short, it runs like this: (§1)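 Cortical neurons from E18 Wistar rat fetuses, plated at 5 × 10^5 cells/mL on poly-L-lysine in B-27/Neurobasal medium and grown to 14 days. Insult was glutamate (500 µM) or serum deprivation (Neurobasal without B-27), alone or with 10 or 25 µM compound, for 48 h. MTT read-out as mean normalized OD ±SEM of 4–8 trials.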

Test [2] has as its system A549. Put plainly: Antiproliferative activity against human A549 cells at 10 uM after 96 hrs by MTT assay. It is filed as functional, cell-based. As to conditions: A549, 96 h. A digest of the protocol: (§2)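 MTT viability. Seeded per well at 0.5 × 10^4 (C6), 1 × 10^4 (TE671, A549) or 3 × 10^4 (HT-29, SK-N-AS). Next day exposed to serial dilutions (5–100 µM) in fresh medium with 10% FBS at 37 °C, 5% CO2 for 96 h. MTT (5 mg/mL) for 4 h, formazan dissolved overnight in 10% SDS/0.01 N HCl, A570. Threshold concentration giving antiproliferative effect recorded.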
On the technique in general: Formazan colour is commonly taken as a measure of viable cells.

For test [3], the system named is C6. Put plainly: Inhibition of rat glioma C6 cell migration at 5 uM after 24 hrs. In kind it is functional, cell-based. A digest of the protocol:
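Scratch-wound assay. 1 × 10^6 C6 cells were plated per 4-cm dish. Next day the monolayer was scratched with a pipette tip and rinsed twice with PBS. Fresh medium alone or with 5 µM compound for 24 h, then May-Grünwald–Giemsa staining. Cells migrated into the wound were counted on micrographs as mean per field ±SEM over 50 wound areas from four micrographs; Student's t test.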

Test [4] concerns C6. Put plainly: Antiproliferative activity against rat glioma C6 cells at 25 uM after 96 hrs by MTT assay. In kind it is functional, cell-based. The settings on record: C6, 96 h. A digest of the protocol: as §2
A further test has as its system TE-671. Put plainly: Antiproliferative activity against human TE671 cells at 10 uM after 96 hrs by MTT assay. The settings on record: TE-671, 96 h. In kind it is functional, cell-based. In short, it runs like this: as §2
The species named for test [5] is Rattus norvegicus. Put plainly: Neuroprotective activity against glutamate-induced neurotoxicity in rat cortical neurons. It is filed as functional. A digest of the protocol:
as §1

Another test deals with SK-N-AS. Put plainly: Antiproliferative activity against human SK-N-AS cells at 25 uM after 96 hrs by MTT assay. In kind it is functional, cell-based. A digest of the protocol:
as §2

The test system of a further test is HT-29. Put plainly: Antiproliferative activity against human HT29 cells at 5 uM after 96 hrs by MTT assay. The settings on record: HT-29, 96 h. In kind it is functional, cell-based. In short, it runs like this:
as §2

The subject of test [6] is C6. Put plainly: Antiproliferative activity against rat glioma C6 cells assessed as decreased cell division after 48 hrs. The settings on record: C6, 48 h. It is filed as functional, cell-based. In short, it runs like this: (§3)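 BrdU ELISA. Cells seeded at 2 × 10^4 (A549) or 1 × 10^4 (C6) per well. Next day, fresh medium containing serial dilutions (5–50 µM) was added for 48 h. Cells were then labelled with 10 µM BrdU for 2 h, fixed/denatured 30 min, probed with peroxidase anti-BrdU and developed with TMB. Stopped with 1 M H2SO4, A450. Mean normalized OD ±SEM of 5–8 trials, linear regression.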

The test system of test [7] is A549. Put plainly: Antiproliferative activity against human A549 cells assessed as decreased cell division after 48 hrs. It is filed as functional, cell-based. As to conditions: A549, 48 h. A digest of the protocol:
as §3

By IC50 is commonly meant the concentration needed to halve the response being measured. For `Oc1ccc(-c2nnc(Nc3ccc(F)cc3)s2)c(O)c1`, the Activity entry in the test filed under Rattus norvegicus [1] and in the test filed under Rattus norvegicus [5] was “Dose-dependent effect” throughout. The IC50 in the test on A549 [2] is 22.8 µM; in the test on C6 [4], 27.3 µM; with TE-671 it was 26 µM; in the test on SK-N-AS, 54.7 µM; with HT-29, 33.1 µM; in the test on C6 [6] it was 23.5 µM. Also, the 50% inhibitory concentration (IC50) with A549 [7] was found to be 13.7 µM. In the test with C6 [3], the outcome was Active.
